Data taken from ChEMBL document CHEMBL1121524, “Studies of hypolipidemic agents. 1. Synthesis and hypolipidemic activities of alkoxycinnamic acid derivatives” (1980).

tested on: Rattus norvegicus; assay: In vivo hypolipidemic activity, expressed as percent decrease in serum triglyceride in rat, at dosage of 20 mg for 7 days.

Going from `C/C(=C\c1ccc(Oc2ccccc2)cc1)C(=O)OCC(O)CO` (stereo not drawn) to `O=C(O)/C=C/c1ccc(Oc2ccccc2)cc1`, the Decrease rises from -1% to 14%.

Going from `CCCCCCCCCCCCCCCCOc1ccc(/C=C(\C)C(=O)O)cc1` to `CCCCCCCCCCCCCCCCOc1ccc(/C=C(\C)C(=O)OCCCl)cc1`, the Decrease rises from 1% to 5%.

Going from `O=C(/C=C/c1ccc(Oc2ccccc2)cc1)OCCCCl` to `O=C(/C=C/c1ccc(Oc2ccccc2)cc1)OCCCl`, the Decrease rises from -2% to 21%.

Going from `CCCCCCCCCCCCCCCCOc1ccc(/C=C(\C)C(=O)OCC(O)CO)cc1` (stereo not drawn) to `CCCCCCCCCCCCOc1ccc(/C=C(\C)C(=O)OCC(O)CO)cc1` (stereo not drawn), the Decrease rises from 5% to 33%.

species on record: Rattus norvegicus; assay: tested for the hypolipidemic activity, expressed as percent decrease in serum cholesterol in rat, at dosage of 50 mg for 3 days by Zak et al method; format: functional
Procedure, shortened: (§1)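 Male Sprague-Dawley rats, 4 weeks old, kept on CE-2 chow for at least 1 week, then grouped (generally five per group). Compound was mixed into CE-2 powder and fed ad libitum for the stated period; controls received plain CE-2 powder. Diet level is given as mg/100 g (mg%), about equal to mg/kg/day. Total serum cholesterol was measured by the Zak et al. method and reported as percent depression versus control group mean. Significance was p < 0.05.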

`CCCCCCCCCCCCCCCCOc1ccc(/C=C(\C)C(=O)OCCCl)cc1` gave a Decrease of 20%.

species on record: Rattus norvegicus; assay: Tested for the hypolipidemic activity, expressed as percent decrease in Triglyceride in rat, at dosage of mg for 7 days by Ryan and Rasho method; format: functional
Procedure, shortened: as §1, with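 “triglyceride” for “cholesterol”, “Ryan and Rasho” for “Zak et al.”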

For `CCCCCCCCCCCCOc1ccc(/C=C(\C)C(=O)OCC(COC(=O)/C(C)=C/c2ccc(OCCCCCCCCCCCC)cc2)OC(=O)/C(C)=C/c2ccc(OCCCCCCCCCCCC)cc2)cc1` (stereo not drawn), the Decrease was 28%.

species on record: Rattus norvegicus; assay: Tested for the hypolipidemic activity, expressed as percent decrease in serum cholesterol in rat, at dosage of 100 mg for 6 days by Zak et al method; format: functional
Procedure, shortened: as §1

`CCCCCCCCOc1ccc(/C=C/C(=O)OCC(O)CO)cc1` (stereo not drawn) and `CCCCOc1ccc(/C=C/C(=O)OCC(O)CO)cc1` (stereo not drawn) are the same in Decrease: 7% for the first, 7% for the second.

Going from `COc1ccc(/C=C/C(=O)OCC(O)CO)cc1` (stereo not drawn) to `O=C(/C=C/c1ccccc1)OCC(O)CO` (stereo not drawn), the Decrease rises from 4% to 6%.

`O=C(/C=C/c1ccc(Oc2ccccc2)cc1)OCCCCl` gave a Decrease of 32%.

species on record: Rattus norvegicus; assay: Tested for the hypolipidemic activity, expressed as percent decrease in Triglyceride in rat, at dosage of 10 mg for 7 days by Ryan and Rasho method; format: functional
Procedure, shortened: as §1, with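 “triglyceride” for “cholesterol”, “Ryan and Rasho” for “Zak et al.”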

Compared with `CCCCCCCCCCCCCCCCOc1ccc(/C=C/C(=O)O)cc1`, `O=C(/C=C/c1ccc(Oc2ccccc2)cc1)OCCCCl` is higher in Decrease: 2% for the first, 13% for the second.

tested on: Rattus norvegicus; assay: In vivo hypolipidemic activity, expressed as percent decrease in serum cholesterol in rat, at dosage of 20 mg for 7 days.; format: functional
Procedure, shortened: as §1

Compared with `CCCCCCCCCCCCCCCCOc1ccc(/C=C/C(=O)O)cc1`, `CCCCCCCCCCCCCCCCOc1ccc(/C=C(\C)C(=O)O)cc1` is higher in Decrease: 2% for the first, 9% for the second.

Compared with `C/C(=C\c1ccc(Oc2ccccc2)cc1)C(=O)OCC(O)CO` (stereo not drawn), `O=C(O)/C=C/c1ccc(Oc2ccccc2)cc1` is higher in Decrease: 7% for the first, 14% for the second.

Compared with `O=C(/C=C/c1ccc(Oc2ccccc2)cc1)OCCCCl`, `O=C(/C=C/c1ccc(Oc2ccccc2)cc1)OCCCl` is higher in Decrease: 17% for the first, 18% for the second.

Compared with `CCCCCCCCCCCCCCCCOc1ccc(/C=C(\C)C(=O)OCCCl)cc1`, `CCCCCCCCCCCCCCCCOc1ccc(/C=C(\C)C(=O)OCC(O)CO)cc1` (stereo not drawn) is lower in Decrease: 20% for the first, 11% for the second.

For `CCCCCCCCCCCCOc1ccc(/C=C(\C)C(=O)OCC(O)CO)cc1` (stereo not drawn), the Decrease was 16%.

species on record: Rattus norvegicus; assay: Hypolipidemic activity expressed as percentage decrease in triglyceride in rat, at dosage of 50 mg for 7 days; format: functional
Procedure, shortened: as §1, with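 “triglyceride” for “cholesterol”, “Ryan and Rasho” for “Zak et al.”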

Compared with `C/C(=C\c1ccc(Oc2ccccc2)cc1)C(=O)OCC(O)CO` (stereo not drawn), `O=C(O)/C=C/c1ccc(Oc2ccccc2)cc1` is higher in Decrease: 4% for the first, 34% for the second.

First: CCCCCCCCCCCCCCCCOc1ccc(/C=C(\C)C(=O)O)cc1
Second: CCCCCCCCCCCCCCCCOc1ccc(/C=C(\C)C(=O)OCC(O)CO)cc1 (stereo not drawn)
The Decrease of the first is lower: 25% for the first, 28% for the second.

With `CCCCCCCCCCCCOc1ccc(/C=C(\C)C(=O)OCC(O)CO)cc1` (stereo not drawn) the Decrease was 53%.

species on record: Rattus norvegicus; assay: Tested for the hypolipidemic activity, expressed as percent decrease in Triglyceride in rat, at dosage of 100 mg for 6 days by Ryan and Rasho method; format: functional
Procedure, shortened: as §1, with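 “triglyceride” for “cholesterol”, “Ryan and Rasho” for “Zak et al.”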

`CCCCCCCCOc1ccc(/C=C/C(=O)OCC(O)CO)cc1` (stereo not drawn) and `CCCCOc1ccc(/C=C/C(=O)OCC(O)CO)cc1` (stereo not drawn) are the same in Decrease: 15% for the first, 15% for the second.

Going from `COc1ccc(/C=C/C(=O)OCC(O)CO)cc1` (stereo not drawn) to `O=C(/C=C/c1ccccc1)OCC(O)CO` (stereo not drawn), the Decrease falls from 31% to 16%.

For `O=C(/C=C/c1ccc(Oc2ccccc2)cc1)OCCCCl`, the Decrease was 54%.

species on record: Rattus norvegicus; assay: Tested for the hypolipidemic activity, expressed as percent decrease in serum cholesterol in rat, at dosage of 50 mg for 7 days; format: functional
Procedure, shortened: as §1

Going from `C/C(=C\c1ccc(Oc2ccccc2)cc1)C(=O)OCC(O)CO` (stereo not drawn) to `O=C(O)/C=C/c1ccc(Oc2ccccc2)cc1`, the Decrease rises from 14% to 15%.

First: CCCCCCCCCCCCCCCCOc1ccc(/C=C(\C)C(=O)O)cc1
Second: CCCCCCCCCCCCCCCCOc1ccc(/C=C(\C)C(=O)OCC(O)CO)cc1 (stereo not drawn)
The Decrease of the first is higher: 17% for the first, 15% for the second.

First: CCCCCCCCCCCCOc1ccc(/C=C(\C)C(=O)OCC(O)CO)cc1 (stereo not drawn)
Second: CCCCCCCCCCCCOc1ccc(/C=C(\C)C(=O)OCC(COC(=O)/C(C)=C/c2ccc(OCCCCCCCCCCCC)cc2)OC(=O)/C(C)=C/c2ccc(OCCCCCCCCCCCC)cc2)cc1 (stereo not drawn)
The Decrease of the first is higher: 26% for the first, 2% for the second.

species on record: Rattus norvegicus; assay: tested for the hypolipidemic activity, expressed as percent decrease in Triglyceride in rat, at dosage of 50 mg for 3 days by Ryan and Rasho method; format: functional
Procedure, shortened: as §1, with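 “triglyceride” for “cholesterol”, “Ryan and Rasho” for “Zak et al.”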

`CCCCCCCCCCCCCCCCOc1ccc(/C=C(\C)C(=O)OCCCl)cc1` was tested, and the Decrease was 26%.

species on record: Rattus norvegicus; assay: Tested for the hypolipidemic activity, expressed as percent decrease in serum cholesterol in rat, at dosage of 10 mg for 7 days by Zak et al method; format: functional
Procedure, shortened: as §1

Going from `CCCCCCCCCCCCCCCCOc1ccc(/C=C/C(=O)O)cc1` to `O=C(/C=C/c1ccc(Oc2ccccc2)cc1)OCCCCl`, the Decrease falls from 7% to 4%.

species on record: Rattus norvegicus; assay: tested for the hypolipidemic activity, expressed as percent decrease in Triglyceride in rat, at dosage of 10 mg for 7 days by Ryan and Rasho method; format: functional
Procedure, shortened: as §1, with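 “triglyceride” for “cholesterol”, “Ryan and Rasho” for “Zak et al.”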

`CCCCCCCCCCCCOc1ccc(/C=C(\C)C(=O)OCC(O)CO)cc1` (stereo not drawn) gave a Decrease of 10%.

species on record: Rattus norvegicus; assay: tested for the hypolipidemic activity, expressed as percent decrease in serum cholesterol in rat, at dosage of 10 mg for 7 days by Zak et al method; format: functional
Procedure, shortened: as §1

For `CCCCCCCCCCCCOc1ccc(/C=C(\C)C(=O)OCC(O)CO)cc1` (stereo not drawn), the Decrease was 9%.

species on record: Rattus norvegicus; assay: Tested for the hypolipidemic activity, expressed as percent decrease in Triglyceride in rat, at dosage of 100 mg for 3 days by Ryan and Rasho method; format: functional
Procedure, shortened: as §1, with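 “triglyceride” for “cholesterol”, “Ryan and Rasho” for “Zak et al.”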

Compared with `CCCCCCCCCCCCCCCCOc1ccc(/C=C(\C)C(=O)OCCCCl)cc1`, `CCCCCCCCCCCCCCCCOc1ccc(/C=C(\C)C(=O)OCCCl)cc1` is higher in Decrease: 25% for the first, 48% for the second.

Going from `C/C(=C\c1ccccc1)C(=O)OCC(O)CO` (stereo not drawn) to `CCCCCCCCCCCCCCCCOc1ccc(/C=C(\C)C(=O)OCC(O)CO)cc1` (stereo not drawn), the Decrease rises from 22% to 68%.

Compared with `CCCCCCCCCCCCCCCCOc1ccc(/C=C/C(=O)OCCCO)cc1`, `CCCCCCCCCCCCCCCCOc1ccc(/C=C(\C)C(=O)OCCCO)cc1` is higher in Decrease: 16% for the first, 43% for the second.

Going from `CCCCCCCCCCCCCCCCOc1ccc(/C=C(\C)C(=O)OCCO)cc1` to `CCCCCCCCCCCCCCCCOc1ccc(/C=C(\C)C(=O)OCCS(=O)(=O)[O-])cc1.[Na+]`, the Decrease falls from 59% to 36%.

Going from `C=CCOc1ccc(/C=C/C(=O)OCC(O)CO)cc1` (stereo not drawn) to `CCCCOc1ccc(/C=C/C(=O)OCCN2CCOCC2)cc1.Cl`, the Decrease falls from -14% to -32%.

First: CCCCCCCCCCCCCCCCOc1ccc(/C=C/C(=O)OCCCOC(=O)/C=C/c2ccc(OCCCCCCCCCCCCCCCC)cc2)cc1
Second: CCCCCCCCCCCCCCCCOc1ccc(/C=C/C(=O)OCCOC(=O)/C=C/c2ccc(OCCCCCCCCCCCCCCCC)cc2)cc1
The Decrease of the first is higher: -2% for the first, -4% for the second.

For `C=C(C)C(=O)OCCOC(=O)/C=C/c1ccc(Oc2ccccc2)cc1`, the Decrease was -15%.

species on record: Rattus norvegicus; assay: Tested for the hypolipidemic activity, expressed as percent decrease in serum cholesterol in rat, at dosage of 100 mg for 3 days by Zak et al method; format: functional
Procedure, shortened: as §1

Going from `CCCCCCCCCCCCCCCCOc1ccc(/C=C(\C)C(=O)OCCCCl)cc1` to `CCCCCCCCCCCCCCCCOc1ccc(/C=C(\C)C(=O)OCCCl)cc1`, the Decrease rises from 17% to 24%.

Compared with `C/C(=C\c1ccccc1)C(=O)OCC(O)CO` (stereo not drawn), `CCCCCCCCCCCCCCCCOc1ccc(/C=C(\C)C(=O)OCC(O)CO)cc1` (stereo not drawn) is higher in Decrease: 10% for the first, 32% for the second.

Compared with `CCCCCCCCCCCCCCCCOc1ccc(/C=C/C(=O)OCCCO)cc1`, `CCCCCCCCCCCCCCCCOc1ccc(/C=C(\C)C(=O)OCCCO)cc1` is lower in Decrease: 16% for the first, 6% for the second.

Compared with `CCCCCCCCCCCCCCCCOc1ccc(/C=C(\C)C(=O)OCCO)cc1`, `CCCCCCCCCCCCCCCCOc1ccc(/C=C(\C)C(=O)OCCS(=O)(=O)[O-])cc1.[Na+]` is lower in Decrease: 13% for the first, 8% for the second.

Compared with `C=CCOc1ccc(/C=C/C(=O)OCC(O)CO)cc1` (stereo not drawn), `CCCCOc1ccc(/C=C/C(=O)OCCN2CCOCC2)cc1.Cl` is lower in Decrease: 12% for the first, -9% for the second.

Compared with `CCCCCCCCCCCCCCCCOc1ccc(/C=C/C(=O)OCCCOC(=O)/C=C/c2ccc(OCCCCCCCCCCCCCCCC)cc2)cc1`, `CCCCCCCCCCCCCCCCOc1ccc(/C=C/C(=O)OCCOC(=O)/C=C/c2ccc(OCCCCCCCCCCCCCCCC)cc2)cc1` is higher in Decrease: 8% for the first, 9% for the second.

`C=C(C)C(=O)OCCOC(=O)/C=C/c1ccc(Oc2ccccc2)cc1` gave a Decrease of 14%.
